Bioassay records: PubChem BioAssay, several laboratories
HSF1 inh: HSF1 inhibitors in luciferase reporter cells, primary screen, cell-based, NIH3T3, luminescence; NIH3T3-HGL HSE-luciferase, MG132-induced, luminescence 8 h; stronger effect = lower value; activity change, negative = inhibition, % at 7.5 µM (by protocol); 300,000 tested, 0.77% active; AID 2098, 2009;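 active = more than half of replicate wells show activity change below -50%, luminescence cut by over half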;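 note: luciferase reports HSF-1 transcriptional activity via heat shock element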
AI-2 QS modul: Vibrio harveyi AI-2 quorum sensing modulators, primary screen, JMH597 strain, luminescence/OD600 ratio | 300,000 tested, 0.4% active | activity change, % at 7.5 µM | Vibrio harveyi JMH597 AI-2 luminescence/OD600 ratio, 9 h; stronger effect = lower value; strain lacks LuxN and CqsS sensors; 0 = neutral-control median; in the data active = activity change below about -75%, passing the limit was not always enough;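 note: luminescence divided by OD600 gain over 9 h not by final OD600 alone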
PHOSPHO1 block: PubChem AID 1565; 290,000 tested, 1.1% active; inhibition, % at 13.3 µM; recombinant PHOSPHO1, absorbance phosphatase assay; Phosphoethanolamine/phosphocholine phosphatase (Homo sapiens), Q8TCT1; in the data active = inhibition above about 60%
Target sequence (Q8TCT1 whole entry, looked up): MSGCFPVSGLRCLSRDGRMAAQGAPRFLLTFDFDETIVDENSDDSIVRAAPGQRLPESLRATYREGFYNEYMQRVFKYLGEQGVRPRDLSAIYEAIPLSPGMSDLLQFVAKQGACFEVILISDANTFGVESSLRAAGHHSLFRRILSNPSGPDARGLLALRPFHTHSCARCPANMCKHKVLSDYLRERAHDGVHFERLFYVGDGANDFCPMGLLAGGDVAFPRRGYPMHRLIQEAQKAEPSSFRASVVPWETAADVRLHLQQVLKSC
ALR H2O2 inh: inhibitors of human ALR sulfhydryl oxidase, primary screen, biochemical, H2O2 detection, HRP-luminol luminescence, single point; FAD-linked sulfhydryl oxidase ALR (Homo sapiens), P55789; purified ALR, DTT oxidation; inhibition, % (concentration not given with the values); 290,000 tested, 3.8% active;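 active = mean replicate inhibition above about 79%, with every replicate also reaching it, limit read from the data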
HSF-1 act: HSF-1 activators, primary screen, NIH3T3-HGL cells, MG132 stress, luminescence, single point. NIH3T3-HGL HSF-1 luciferase reporter, 8 h; 100% = twice DMSO control signal. AID 504408, 2011. activation, % at 9 µM. 300,000 tested, 1.7% active;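 active = mean replicate activation of at least 50% with a set share of replicates each reaching 50%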
core dimer inh: inhibitors of HCV core protein dimerization, primary screen, biochemical, TR-FRET, high-throughput; inhibition, % at 5 µM; TR-FRET GST/Flag-core106 dimerization, 1536-well; 300,000 tested, 0.33% active;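 active = inhibition above the mean of all tested compounds plus 3 SD, set per screening campaign, cut at about 45% in these data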
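Assay system: GST-tagged and Flag-tagged HCV core protein residues 1-106 / Times: compound-protein-antibody incubation 4 h at 22.5 °C / Signal: time-resolved FRET, ex 340 nm, em 617 and 671 nm / Evaluation: % inhibition based on acceptor/donor emission ratio / Benchmarks: wells lacking GST-core106 and wells with excess unlabelled core106 / Repeats: singlicate, one well per compound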
A number is an active result; i = inactive; ? = inconclusive; nt = no result given. This is a sample that favours compounds with a hit; in the whole collection about 6.8% have one here.

SMILES | HSF1 inh | AI-2 QS modul | PHOSPHO1 block | ALR H2O2 inh | HSF-1 act | core dimer inh
N#Cc1ccccc1OCc1nnc(-c2ccccc2Br)o1 | i | i | i | nt | 83 | i
CN1C(=O)/C(=C/c2cccc(Cl)c2)Sc2ccc(C(=O)N3CCCC3)cc21 | i | i | i | i | i | i
CCc1ccc(-c2nc(CS(=O)CC(=O)NCc3cccnc3)c(C)o2)cc1 (stereo unspecified) | -74 | i | i | 99 | i | i
COc1ccc(NC(=O)CN(C)CC(=O)Nc2ccc(Cl)cc2F)cc1 | i | i | i | i | i | i
O=C(CSc1nc2ccc(Nc3nc(N4CCOCC4)nc(N4CCOCC4)n3)cc2s1)N1CCOCC1 | i | i | i | ? | i | i
CCOc1ccc(/C=N/NC(=O)Cc2ccccc2)cc1CN1CC2CC(C1)c1cccc(=O)n1C2 (stereo unspecified) | nt | nt | nt | i | nt | nt
COc1ccc(NC(=O)CN(C)C(=O)CSCC(=O)Nc2ccc(C)cc2)cc1 | i | i | nt | nt | i | i
CCOc1cc(CNc2ccc(N3CCOCC3)cc2)cc(Br)c1OCC | i | i | i | 99.1 | i | i
O=C(CCl)Nc1cc(SCC(O)CO)cc([N+](=O)[O-])c1 (stereo unspecified) | -71 | i | i | nt | i | nt
C/C(=N\Nc1ccc(F)cc1F)c1ccc(F)cc1 | i | i | i | i | i | 54
Nc1nnc(N2CCc3ccccc32)s1 | i | i | i | 98.7 | i | i
COc1ccc(NC(=O)CSc2c3c(nc4ccccc24)CCC3)c(OC)c1 | i | i | i | 98 | i | i
CCN1C(=O)c2cccc3c(S(=O)(=O)Nc4ccncc4)ccc1c23 | i | i | i | i | i | i
Cc1ccc(/C=N/n2c(-c3ccncc3)n[nH]c2=S)cc1 | i | i | 91 | nt | i | nt
Cc1cc(C)n2nc(C(=O)N/N=C/c3cccc(Cl)c3)nc2n1 | i | i | i | i | 56 | i
Cc1ccc(-c2ccc(/C=N/NC(=O)c3ccccc3O)o2)cc1 | i | i | i | i | i | i
CCOC(=O)CN(c1ccccn1)S(=O)(=O)c1ccc(OC)cc1 | i | i | i | i | i | i
Cc1cc(N/N=C/c2ccc(N(C)C)cc2)c2ccccc2n1 | i | i | nt | i | i | i
COc1cccc(OCc2cc(/C=N/n3cncn3)ccc2OC)c1 | i | i | i | i | i | i
O=C(/C=C/c1cccc([N+](=O)[O-])c1)n1cnc2ccccc21 | i | i | i | nt | 231 | nt
O=C(COC(=O)c1ccccc1OCc1ccccc1Cl)NCC1CCCO1 (stereo unspecified) | nt | nt | nt | i | nt | nt
O=C(c1ccco1)N1CCN(C(=S)Nc2ccc(Br)cc2Cl)CC1 | i | i | i | i | i | nt
CC(=O)c1cnn(-c2c(Cl)cc(Cl)cc2Cl)c1C | -59 | i | i | i | i | i
Cc1ccc(N=Cc2ccc(N(C)C)cc2)cc1 | i | i | i | i | i | i
COc1ccc(/C=N/Nc2nc3ccccc3o2)cc1O | i | i | i | 99 | i | i
SMILES | HSF1 inh | AI-2 QS modul | PHOSPHO1 block | ALR H2O2 inh | HSF-1 act | core dimer inh
COc1ccccc1N1CCN(/N=C/c2ccccc2C(=O)O)CC1 | i | i | i | i | i | i
Fc1ccccc1-c1nc(NCc2ccco2)c2ccccc2n1 | i | i | i | i | i | i
Cc1ccc2c(=O)cc(C(=O)NC3CCS(=O)(=O)C3)oc2c1C (stereo unspecified) | i | i | i | 98 | i | i
C/C(=N\Nc1ccc(Cl)cc1)c1ccccn1 | i | i | 94.5 | 99.7 | i | i
Cc1cc(C)n(Cc2ccc(Cl)cc2Cl)c(=O)c1S(=O)(=O)c1ccccc1 | i | i | i | i | 59 | i
CCOc1ccc(NC(=O)c2cccnc2C(=O)O)cc1 | -66 | i | i | i | i | i
Cc1cc(NCc2ccccn2)n2ncc(-c3ccccc3)c2n1 | i | nt | i | i | 76 | i
